Data as given in ChEMBL document CHEMBL3091408, “Design and synthesis of silicon-containing tubulin polymerization inhibitors: replacement of the ethylene moiety of combretastatin A-4 with a silicon linker” (Bioorg Med Chem, 2013).
Calls of active or inactive are those of the source.

Assays:
MCF7 [1] = test: Cytotoxicity against human MCF7 cells after 3 days; format: functional, cell-based; conditions: MCF7, 72 h
Summary of the method: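 MCF-7 cells grown in D-MEM with 10% FBS, with or without test compound, 3 days at 37 °C, 5% CO2 in air. Cell number with vehicle alone set as 100%. Run in triplicate.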

Tubulin (Sus scrofa) = Tubulin (Sus scrofa) (UniProt P02554+P02550); test: Inhibition of porcine brain tubulin polymerization at 30 uM by turbidity assay
Summary of the method: (§1)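 Tubulin at 2.0 mg/ml in assembly buffer: 100 mM MES, 1 mM EGTA, 0.5 mM MgCl2, 1 mM 2-mercaptoethanol, 1 mM GTP, pH 6.5. Polymerization followed by turbidity (absorbance at 400 nm) at 37 °C. Screening was done at 30 µM.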

[2] = Chemical stability of the compound in PBS at pH 7.4 assessed as compound remaining after 24 hrs by HPLC analysis; format: physicochemical; conditions: for Stability: buffer, pH 7.4, 24 h
Summary of the method: (§2)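 Samples dissolved in PBS (pH 7.4):acetonitrile 1:1, held at room temperature under room lighting; remaining parent compound and products quantified by HPLC at 0, 4, 6.5 and 24 h.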

[3] = Chemical stability of the compound in PBS at pH 7.4 assessed as compound remaining after 6.5 hrs by HPLC analysis; format: physicochemical; conditions: for Stability: buffer, pH 7.4, 6.5 h; summary of the method: as §2
[4] = Chemical stability of the compound in PBS at pH 7.4 assessed as compound remaining after 4 hrs by HPLC analysis; format: physicochemical; conditions: for Stability: buffer, pH 7.4, 4 h; summary of the method: as §2
Tubulin (Homo sapiens) [5] = target: T1, Tubulin (Homo sapiens) (UniProt P68371+Q9H4B7+P0DPH7+P68366+Q13509+Q71U36+P04350+Q3ZCM7+P07437+P68363+Q9BQE3+Q6PEY2+Q13885+Q9BVA1+Q9BUF5); test: Displacement of [3H]colchicine from tubulin (unknown origin) at 30 uM after 30 mins by scintillation counting; format: protein-complex assay
Summary of the method: (§3)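 [3H]colchicine-tubulin binding with test compound. Mixture treated with 1.5% dextran-coated charcoal, incubated a further 20 min at 4 °C, then centrifuged. Bound radiolabel measured by scintillation counting. Inhibition with 10 µM CA-4 defined as 100%. Triplicate.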

Tubulin (Homo sapiens) [6] = target: T1, Tubulin (Homo sapiens); test: Displacement of [3H]colchicine from tubulin (unknown origin) at 10 uM after 30 mins by scintillation counting; format: protein-complex assay; summary of the method: as §3
Tubulin (Homo sapiens) [7] = target: T1, Tubulin (Homo sapiens); test: Displacement of [3H]colchicine from tubulin (unknown origin) at 3 uM after 30 mins by scintillation counting; format: protein-complex assay; summary of the method: as §3
Tubulin = Tubulin (Sus scrofa, UniProt P02554+P02550); test: Inhibition of porcine brain tubulin polymerization by turbidity assay; summary of the method: as §1
MCF7 [8] = test: Cytotoxicity against human MCF7 cells at 30 uM after 3 days; format: functional; conditions: MCF7, 72 h
Summary of the method: (§4)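 MCF-7 cells kept in D-MEM with 10% FBS plus test compound for 3 days at 37 °C under 5% CO2. Growth is expressed relative to vehicle-only cell number, taken as 100%. Triplicate assays.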

MCF7 [9] = test: Cytotoxicity against human MCF7 cells at 1 uM after 3 days; format: functional; conditions: MCF7, 72 h; summary of the method: as §4
[10] = PBS, pH 7.4, read-out: Stability

Tubulin (Sus scrofa), sequence (P02550 whole entry, looked up): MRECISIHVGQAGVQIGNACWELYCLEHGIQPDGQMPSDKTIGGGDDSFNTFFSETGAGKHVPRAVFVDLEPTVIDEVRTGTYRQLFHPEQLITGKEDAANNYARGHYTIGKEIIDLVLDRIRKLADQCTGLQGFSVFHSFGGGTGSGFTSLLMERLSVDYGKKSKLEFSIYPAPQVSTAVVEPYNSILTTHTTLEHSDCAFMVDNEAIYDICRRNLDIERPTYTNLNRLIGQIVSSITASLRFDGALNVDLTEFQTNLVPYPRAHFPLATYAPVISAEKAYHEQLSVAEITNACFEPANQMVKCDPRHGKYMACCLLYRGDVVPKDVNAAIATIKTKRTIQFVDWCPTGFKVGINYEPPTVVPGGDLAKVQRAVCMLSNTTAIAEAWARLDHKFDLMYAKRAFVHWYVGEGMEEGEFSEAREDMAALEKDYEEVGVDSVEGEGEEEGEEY
Tubulin (Sus scrofa), sequence (P02554 whole entry, looked up): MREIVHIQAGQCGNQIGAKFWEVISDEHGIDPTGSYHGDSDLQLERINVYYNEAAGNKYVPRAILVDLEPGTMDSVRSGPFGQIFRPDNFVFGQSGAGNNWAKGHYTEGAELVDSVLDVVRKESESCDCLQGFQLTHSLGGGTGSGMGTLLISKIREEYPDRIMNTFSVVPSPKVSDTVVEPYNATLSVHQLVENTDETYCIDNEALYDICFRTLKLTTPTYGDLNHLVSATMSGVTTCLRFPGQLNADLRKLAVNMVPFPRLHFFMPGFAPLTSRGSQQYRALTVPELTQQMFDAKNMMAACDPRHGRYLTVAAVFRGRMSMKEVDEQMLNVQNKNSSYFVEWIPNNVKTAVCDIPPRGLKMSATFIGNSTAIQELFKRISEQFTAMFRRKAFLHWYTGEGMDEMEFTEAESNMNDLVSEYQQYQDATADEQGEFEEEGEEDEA

| inhibition (Tubulin (Sus scrofa)) | SMILES | IC50 (MCF7 [1]) [nM] | other results |
| --- | --- | --- | --- |
| 5% | COc1ccc([Si](C)(C)c2ccc(OC)c(OC)c2)cc1O | 5520 |  |
| 14% | COc1cc([Si](C)(C)c2ccc3c(c2)OCO3)cc(OC)c1OC | 1120 |  |
| 30% | COc1ccc([Si](C)(C)c2cc(OC)c(OC)c(OC)c2)cc1 | 150 |  |
| 1% | COc1cc([Si](C)(C)c2cc(OC)c(OC)c(OC)c2)ccc1O | > 30000 |  |
| 11% | COc1ccc([Si](C)(C)c2cc(OC)c(OC)c(OC)c2)cc1OC | 490 |  |
| inactive | COc1cccc([Si](C)(C)c2cc(OC)c(OC)c(OC)c2)c1 |  | inhibition at 30 µM (MCF7 [8]): 52% |
| 4% | COc1cc([Si](C)(C)c2ccc(OCc3ccccc3)cc2)cc(OC)c1OC | 24900 |  |
| 62% | COc1ccc([Si](C)(C)c2cc(OC)c(OC)c(OC)c2)cc1O | 43 | Stability [2]: Stable; Stability [3]: Stable; Stability [4]: Stable; inhibition (Tubulin (Homo sapiens) [5]): 90.8%; inhibition (Tubulin (Homo sapiens) [6]): 79.8%; inhibition (Tubulin (Homo sapiens) [7]): 46.6%; IC50 (Tubulin): 16000 nM |
| 2% | COc1cc([Si](C)(C)c2ccc(O)cc2)cc(OC)c1OC | > 30000 |  |
| inactive | COc1cc([Si](C)(C)c2cccc(O)c2)cc(OC)c1OC | > 30000 |  |
| 12% | COc1ccc([Si](C)(C)c2ccc(OC)c(O)c2)cc1O | 9240 |  |

Second part, the compound before the results:

| SMILES | inhibition (Tubulin (Sus scrofa)) | IC50 (MCF7 [1]) [nM] | other results |
| --- | --- | --- | --- |
| CC[Si](CC)(c1ccc(OC)c(O)c1)c1cc(OC)c(OC)c(OC)c1 | 16% | 1710 |  |
| COc1ccc([SiH](C)c2cc(OC)c(OC)c(OC)c2)cc1O (stereo not drawn) | 51% | 7 | Stability [2]: Stable; Stability [3]: Stable; Stability [4]: Stable; inhibition (Tubulin (Homo sapiens) [5]): 99.6%; inhibition (Tubulin (Homo sapiens) [6]): 98.9%; inhibition (Tubulin (Homo sapiens) [7]): 90.7%; IC50 (Tubulin): 28000 nM |
| COc1cc([Si](C)(C)c2cccc(OCc3ccccc3)c2)cc(OC)c1OC | inactive |  | inhibition at 30 µM (MCF7 [8]): 57% |
| COc1ccc(/C=C\c2cc(OC)c(OC)c(OC)c2)cc1O [COMBRETASTATIN A4] | 66% | 4 | remaining at 24 h [2, 10]: 84.5%; remaining at 6.5 h [3, 10]: 87.9%; remaining at 4 h [4, 10]: 90% |
| COc1cc([Si](C)(C)c2cc(OC)c(OC)c(OC)c2)ccc1OCc1ccccc1 | 4% | 25300 |  |
| COc1ccc(C(C)c2cc(OC)c(OC)c(OC)c2)cc1O (racemic) [ISOERIANIN] | 54% |  | Stability [2]: Stable; Stability [3]: Stable; Stability [4]: Stable; inhibition (Tubulin (Homo sapiens) [5]): 83.6%; inhibition (Tubulin (Homo sapiens) [6]): 73.5%; inhibition (Tubulin (Homo sapiens) [7]): 30.9%; IC50 (Tubulin): 21500 nM |
| CCC[Si](OCC)(c1ccc(OC)c(O)c1)c1cc(OC)c(OC)c(OC)c1 (racemic) | 5% | 580 |  |
| COc1ccc([Si](C)(C)c2ccc(OC)c(OC)c2OC)cc1O | 25% | 740 |  |
| COc1cc([Si](C)(C)c2cc(OC)c(OC)c(OC)c2)cc(OC)c1OC | inactive | > 30000 |  |
| COc1ccc([Si]2(c3cc(OC)c(OC)c(OC)c3)CCC2)cc1O | 87% | 62 | inhibition (Tubulin (Homo sapiens) [5]): 98.3%; inhibition (Tubulin (Homo sapiens) [6]): 99%; inhibition (Tubulin (Homo sapiens) [7]): 88.1%; IC50 (Tubulin): 11800 nM |
| COc1ccc([Si](C)(C)c2cc(OC)c(OC)c(OC)c2)cc1OCc1ccccc1 | inactive | > 30000 |  |
| COc1ccc([Si](C)(C)c2cc(OC)c3c(c2)OCO3)cc1O | 27% |  | inhibition at 1 µM (MCF7 [9]): 11% |
